For orientation: pIC50 means the negative decadic logarithm of the IC50, by convention in mol/L. As usually defined, the inhibition is how much of the control response was suppressed. Read a high inhibition as strong suppression. In general, pEC50 refers to the negative decadic logarithm of the EC50, by convention in mol/L. As a reminder, the Cmax is the peak of the concentration-time curve. In general, AUC refers to concentration integrated over time. The bioavailability is dose-corrected exposure relative to a reference, in per cent. Low values mean little systemic uptake, high ones much systemic uptake.

pEC50, pIC50: −log10 of the molar value.

Results on 42 compounds are retold here after ChEMBL document CHEMBL1134437, “Synthesis and biological evaluation of novel pyrazoles and indazoles as activators of the nitric oxide receptor, soluble guanylate cyclase” (J Med Chem, 2001).

The nature of data set [1]: (§1) Bovine sGC stimulation measured as relative enzyme activity (percentage of DEA/NO response for the compound to compound 3). The class given is functional. Put shortly: (§2)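 Baculovirus-expressed bovine sGC from Sf21 cells, partially purified on Mono-Q. Compound at 1 µM single concentration in Tris buffer pH 7.4 with 5 mM MgCl2, IBMX and GTP; sGC submaximally stimulated with 300 nM DEA/NO, 10 min at room temperature. cGMP by competitive enzyme immunoassay, duplicate, at least n = 2; expressed as % of DEA/NO response, then ratio to benzydamine.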

For data set [2], the species on record is Homo sapiens. In words: Concentration required to inhibit collagen-induced platelet aggregation by 50%. In kind it is functional. Put shortly:
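Washed human platelets, prepared from citrated blood with PGI2 and normalized to 250 000 cells/µL in calcium-free Tyrode's buffer pH 7.4. Compound (DMSO ≤0.1% final) added 1 min before an EC50 dose of collagen. Light-transmittance aggregometry at 37 °C, response read 3 min after collagen and normalized to collagen control. IC50 from dose-response curves, mean ± SEM, at least 2 experiments.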

For data set [3], the species on record is Homo sapiens. In words: Percent inhibition of collagen-induced platelet aggregation at 100 uM concentration. The class given is functional.
Data set [4] can be described thus: Activation of sGC Enzyme (soluble Guanylate Cyclase) in Sf21 cells infected with baculo virus in the presence of 30 nM of PAPA/NO. The class given is functional, cell-based. Put shortly:
(§3)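 Bovine sGC expressed in Sf21 cells (baculovirus, 2.5 µg/mL hemin, 27 °C, 48 h), partially purified by Mono-Q anion exchange. Reaction in Tris buffer pH 7.4 with 5 mM MgCl2, 120 µg/mL enzyme, IBMX and GTP, stimulated by 30 nM PAPA/NO, room temperature, 10 min. cGMP read by competitive enzyme immunoassay. EC50 from nonlinear regression, mean ± SEM of at least 3 independent experiments.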

Data set [5] in a line: (§4) Compound was evaluated for pharmacokinetic parameter was determined after oral dosing of 2 mg/kg in rat. The class given is ADME, organism-based. On the set-up: dose 2 mg/kg, route oral. The settings on record: in vivo. Put shortly:
(§5)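 Male Sprague-Dawley rats, cassette-dosed at 2 mg/kg in PBS orally (iv arm also run). Serum extracted into diethyl ether and analysed by reversed-phase C18 HPLC.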

Data set [6] has as its system Rattus norvegicus. The description is as §4. The settings on record: in vivo. On the set-up: dose 2 mg/kg, route oral. In kind it is ADME, organism-based. Put shortly: as §5
The nature of data set [7]: Bioavailability in rat after (dose 2 mg/kg p.o.). Conditions: in vivo, po. In kind it is ADME, organism-based. The procedure, abridged:
as §5

A short description of data set [8]: Activation of bovine sGC Enzyme (soluble Guanylate Cyclase) in Sf21 cells infected with baculo virus in the presence of 30 nM of PAPA/NO. The class given is cell-based. The procedure, abridged:
as §3

Data set [9] is described as follows: as §1. Put shortly:
as §2

For data set [10], the species on record is Homo sapiens. In words: Percent inhibition of collagen-induced platelet aggregation at 50 uM concentration. The class given is functional.
The subject of data set [11] is Rattus norvegicus. In words: Area under curve (AUC) was determined after oral dosing of 5 mg/kg in rat. In kind it is ADME, organism-based. On the set-up: dose 5 mg/kg, route oral. The settings on record: in vivo. Put shortly: (§6)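 Male Sprague-Dawley rats given 5 mg/kg in PBS orally (iv arm also run). Blood taken predose and at 0.5, 1, 2, 3, 4, 6, 10 and 24 h after oral dosing. Serum extracted into diethyl ether and analysed by reversed-phase C18 HPLC.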

Data set [12] in a line: Cmax was determined after oral dosing of 5 mg/kg in rat. The class given is ADME, organism-based. On the set-up: dose 5 mg/kg, route oral. Conditions: in vivo. The procedure, abridged: as §6
Data set [13] is described as follows: Bioavailability in rat after (dose 5 mg/kg p.o.). The class given is ADME, organism-based. Conditions: in vivo, po. Put shortly: as §6
The species named for data set [14] is Homo sapiens. Briefly: Percent inhibition of collagen-induced platelet aggregation by 50% at a concentration of 100 uM. In kind it is functional.

Regarding `CN(C)CCCNc1cc(-c2ccccc2)[nH]n1`, the REA in [1] was 0.66. `COc1cc(-c2cc(OCCCN(C)C)[nH]n2)cc(OC)c1OC`: the REA in data set [1] amounted to 1.1. The compound further gave a pIC50 in data set [2] of 4.39.

`CN(C)CCCOc1cc(C(=O)N(C)C)n(Cc2ccccc2)n1`: in [3], the inhibition at 100 µM came to 4%. Further, in data set [1], the REA was found to be 0.93. In turn, `CN(C)CCOc1nn(Cc2ccccc2)c2ccccc12` yielded an REA in data set [1] of 0.33.

Consider `CN(C)CCCOc1nn(CCCN(C)C)c2ccccc12`, for which the REA in data set [1] was found to be 0.79. Consider `OCc1ccc(-c2nn(Cc3ccccc3)c3ccccc23)o1`, for which the pEC50 in data set [4] is 5.39. For `CN(C)CCCOc1nn(-c2ccccc2)c2ccccc12`, in data set [5], the peak level (Cmax) was 3.2 ng/mL. This compound displayed an area under the curve (AUC) in [6] of 7.9 ng·h/mL. The compound also showed an REA in data set [1] of 1.16. Also, in [2], the pIC50 is 5.61. In data set [7], this compound returned a bioavailability of 2%.

Take `CN(C)CCCOc1[nH]ncc1-c1ccccc1`: the REA in [1] was 1.17. This compound also showed a pIC50 in data set [2] of 4.92. As for `CNC(=O)c1cc(OCCCN(C)C)nn1Cc1ccccc1`, the REA in [1] amounted to 0.95. Turning to `Nc1ncccc1COc1cc(-c2ccccc2)[nH]n1`, the REA in data set [1] was found to be 0.69. Regarding `CN(C)CCCOc1cc(Cc2ccccc2)n[nH]1`, the negative-log EC50 (pEC50) in data set [8] is 6.78. This compound also registered an REA in [1] of 1.54. The pIC50 in data set [2] is 4.31.

For `CN(C)CCCOc1nn(Cc2ccccc2)c2ccccc12` [BENZYDAMINE], the negative-log EC50 (pEC50) in data set [8] is 5.99. Besides, in data set [1], the REA came to 1. The same compound had a pIC50 in [2] of 5.18. Regarding `CC(C)n1nc(OCCCN(C)C)c2ccccc21`, the REA in data set [1] worked out at 0.66. `CC(=O)n1nc(OCCCN(C)C)c2ccccc21` displayed an REA in data set [1] of 0.82. Compound `CN(C)CCCOc1ccn(Cc2ccccc2)n1` came in with an REA in data set [1] of 0.73. As to `CN(C)CCCOc1[nH]nc2ccccc12`, the REA in data set [9] worked out at 1.93. This compound showed an inhibition at 50 µM in data set [10] of 50%. On to `CN(C)CCCOc1nn(CCc2ccccc2)c2ccccc12`, for which the REA in data set [1] stood at 0.84. Turning to `COc1ccc(NC(=O)c2cc(OCCCN(C)C)nn2Cc2ccccc2)cc1`, the pEC50 in [8] was 5.26. The REA in data set [1] was found to be 1.1. For the same compound, in data set [11], the AUC is 61.1 ng·h/mL.

In data set [1], `CN(C)CCCOc1cc(-c2ccccc2)nn1Cc1ccccc1` showed an REA of 0.72. In [3], `CN(C)CCCOc1cc(C(F)(F)F)[nH]n1` yielded an inhibition at 100 µM of 8%. The compound also showed an REA in data set [1] of 1.13. In data set [1], `CN(C)CCCCOc1nn(Cc2ccccc2)c2ccccc12` returned an REA of 0.79. The pIC50 in data set [2] is 5.12. Take `CN(C)CCCOc1cc(-c2ccccc2)n(-c2ccccc2)n1`: the peak level in data set [12] (Cmax) was 1.4 ng/mL. Also, the pEC50 in data set [8] was 6.24. For the same compound, in data set [13], the bioavailability is < 2%. Besides, the REA in data set [1] was determined as 1.28. This compound also showed a pIC50 in data set [2] of 5.55. The AUC in [11] was determined as 3.3 ng·h/mL. `CN(C)CCCOc1nn(C(=O)c2ccccc2)c2ccccc12` returned an REA in [1] of 1.04. The compound also gave a pIC50 in [2] of 5.07. With `CN(C)CCCOc1cc(-c2ccccc2)[nH]n1`, at 100 µM the inhibition in data set [3] was 19%. Besides, in [8], the pEC50 is 6.14. In data set [1], this compound returned an REA of 1.49. As for `CN(C)CCCOc1cc(C(=O)NCc2ccccc2)n(Cc2ccccc2)n1`, in [3], the inhibition at 100 µM is 25%. This compound returned an REA in data set [1] of 1.22.

For `CCN(CC)CCCOc1cc(-c2ccccc2)[nH]n1`, the REA in data set [1] was found to be 0.42.

On to `CN(C)CCCCCOc1nn(Cc2ccccc2)c2ccccc12`, for which the REA in data set [1] amounted to 0.56.

Turning to `CC(COc1nn(Cc2ccccc2)c2ccccc12)CN(C)C` (centres undefined), the REA in data set [1] is 0.62. This compound also gave a pIC50 in data set [2] of 5.38. With `CN1CCCC(COc2cc(-c3ccccc3)[nH]n2)C1` (centres undefined), the REA in [1] was 0.61.

In data set [1], `CN(C)CCCOc1cc(-c2ccoc2)[nH]n1` yielded an REA of 1.31. The same compound gave a pIC50 in data set [2] of 4.00. For `CN(C)CCCOc1ccn(-c2ccccc2)n1`, in [1], the REA was found to be 0.71. Besides, the inhibition at 100 µM in data set [14] worked out at 3%.

In data set [3], `CCCN(CCC)C(=O)c1cc(OCCCN(C)C)nn1Cc1ccccc1` came in with an inhibition at 100 µM of 35%. This compound also yielded an REA in data set [1] of 1.22. In data set [3], `CN(C)CCCOc1cc(-c2ccncc2)[nH]n1` registered an inhibition at 100 µM of 0%. Further, the REA in data set [1] amounted to 1.15. In turn, `CN(C)CCCOc1nn(C(=O)N(C)C)c2ccccc12` displayed an REA in [1] of 0.78. Same read-out and setting: to `c1ccc(-c2cc(OCCCN3CCCC3)n[nH]2)cc1` belongs 0.85. Consider `CN(C)CCCOc1cc(-c2ccccc2)n(Cc2ccccc2)n1`, for which the Cmax in data set [5] turned out to be 3.1 ng/mL. The AUC in data set [6] turned out to be 15.5 ng·h/mL. Besides, the pEC50 in data set [8] was 6.36. In data set [1], this compound came in with an REA of 1.08. This compound also gave a negative logarithm of the IC50 (pIC50) in data set [2] of 5.63. The bioavailability in data set [7] came to 2%. For the compound `CN(C)CCCOc1cc(C(=O)O)n(Cc2ccccc2)n1`, the REA in data set [1] is 1.01.

In turn, `Nc1cc(COc2cc(-c3ccccc3)[nH]n2)ccn1` returned an REA in [1] of 0.53. Compound `NCCCOc1nn(Cc2ccccc2)c2ccccc12` had an REA in data set [1] of 0.48. For the compound `CN(C)CCCOc1cc(C(=O)N2CCOCC2)n(Cc2ccccc2)n1`, the inhibition at 100 µM in data set [3] was 90%. In [1], this compound displayed an REA of 0.84. Compound `CN(C)CCCCc1cc(-c2ccccc2)[nH]n1` gave an REA in data set [1] of 0.68. Regarding `CN(C)CCCOc1nn(S(C)(=O)=O)c2ccccc12`, in [1], the REA amounted to 1.07. Also, the pIC50 in data set [2] was 4.67.
